Tests used:
[1] = HE staining of major organs; assay type: in vivo, BALB/c mice; conditions: after treatment, compared with PBS group
[2] = Pharmacokinetic assay; assay type: in vivo, BALB/c mice
[3] = tested on: 4T1 cells; assay: Cytotoxicity MTT assay; assay type: cell-based, mouse
[4] = tested on: 4T1 cells; assay: Scratch healing assay; assay type: cell-based, mouse; conditions: 12 h
How it was run: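 4T1 monolayers at about 90% confluence were scratched in a straight line and rinsed with PBS. They were then incubated 12 h in medium with PBS or test agents (GEM-equivalent 0.1 μg/mL). Images were taken at 0 and 12 h, and healing rate was calculated by image analysis.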

[5] = Hematological analysis and serum biochemical analysis; assay type: in vivo, BALB/c mice; conditions: mice, i.v., GEM-equivalent 4 mg/kg, 5 times
How it was run: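 Mice were split into 4 groups (n = 3): PBS or test preparations i.v. at GEM-equivalent 4 mg/kg, every 2 days for 5 doses. After treatment, blood was taken for haematology and serum for biochemistry.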

[6] = Long-term stability in water at 4 °C; assay type: physicochemical
How it was run: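 Micelle solutions at 0.5 mg/mL in water were stored at 4 °C, alongside a TPGS-stabilised prodrug formulation as control. Appearance and particle size were recorded until precipitation appeared.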

[7] = tested on: MMP-9; conditions: cited from earlier work
[8] = tested on: 4T1 tumor-bearing mice; assay: In vivo tumor-targeting assay and biodistribution; set-up: species or system BALB/c mice; conditions: i.v.
How it was run: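 Female BALB/c mice (about 5 weeks) carried mammary-pad 4T1 tumours (1 × 10^6 cells) and were used on day 10. Groups (n = 9) got PBS, DiD-loaded micelles or free DiD in propylene glycol/PBS 1:1, at 20 μg DiD per mouse via tail vein. Whole-body imaging at 1–24 h; ex vivo organ imaging at 4, 8 and 24 h (3 per point); confocal of 24 h tumour sections.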

[9] = tested on: MMP-9; assay: Detection of MMP-9 by Western blot in 4T1 cells; assay type: cell-based, mouse; conditions: 24 h, LT 100 μg/mL, LMWH 60 μg/mL
How it was run: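 4T1 cells at about 60% confluency were exposed for 24 h to fresh medium containing test agents or PBS. Lysates were centrifuged at 15,700×g, 4 °C, 15 min. Supernatant proteins were run on 6% SDS-PAGE and blotted to PVDF. Blots were probed with MMP-9 antibody and HRP-labelled anti-goat secondary, then imaged.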

[10] = Content of GEM; assay type: physicochemical; conditions: toluidine blue spectrophotometry
How it was run: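 LMWH content: samples at 40 μg/mL were mixed with 0.005% toluidine blue in PBS (pH 7.4) and shaken 30 s. Hexane was added and shaken 1 min, and the aqueous layer was read at 630 nm. GEM content: acid/CuCl2 hydrolysis at 70 °C for 12 h, then filtration and C18 HPLC. Mobile phase was ammonium acetate pH 5.7/methanol 90:10 at 1 mL/min, UV 268 nm.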

[11] = tested on: platelets adhering to 4T1 cells; assay: Interaction of tumor cells with platelets; assay type: cell-based, mouse; conditions: LMWH-equivalent 80 μg/mL, compared with PBS group
How it was run: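 4T1 cells at about 80% confluency were pre-incubated 20 min with test agents or PBS (LMWH-equivalent 80 μg/mL). Washed platelets from fresh blood were labelled with 5 μmol/L calcein AM, added, and co-cultured 2 h. After washing, cells were lysed in DMSO and fluorescence read at Ex 490 / Em 515 nm.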

[12] = tested on: red blood cell (RBC) suspension from mouse; assay: Hemolysis assay; assay type: cell-based; conditions: 0.3% Triton
[13] = Tail bleeding assay; assay type: in vivo, BALB/c mice; conditions: mice, i.v., LMWH-equivalent 20 mg/kg, 30 min after injection, versus PBS
How it was run: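 Mice were split into 3 groups (n = 3): PBS or test agents i.v. at LMWH-equivalent 20 mg/kg. At 30 min, 3 mm of tail tip was cut and the tail immersed in PBS at 37 °C. The endpoint was time to complete cessation of bleeding.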

[14] = tested on: 4T1 solid tumor; assay: In vivo anti-tumor assay, 4T1 solid tumor model; set-up: species or system BALB/c mice; conditions: day 18
How it was run: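 Female BALB/c mice received 1 × 10^6 4T1 cells in the mammary pad. From day 5 they were grouped (n = 6) and dosed via tail vein with PBS or test preparations. Doses were GEM-equivalent 4 mg/kg and LMWH-equivalent 18.4 mg/kg, every 2 days for 5 doses. On day 18, tumours and major organs were taken for H&E staining.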

[15] = female, BALB/c, mouse, plasma, iv, 4 mg/kg

Question: With `Nc1ccn([C@@H]2O[C@H](CO)[C@@H](O)C2(F)F)c(=O)n1` [GEM, Gemcitabine] as the compound, how does the “HE staining of other organs” value [1] read?
Answer: myocardial rupture and glomerular effusion

Question: What about the clearance [2, 15] of the same compound?
Answer: 5.67 mL/min/kg

Question: And the half-life [2, 15]?
Answer: 36.9 ± 2.22 min

Question: What about the V1 ([2]; mice, i.v., GEM-equivalent 4 mg/kg, plasma GEM) of the same compound?
Answer: 0.027 ± 0.015 L/kg

Question: And the cytotoxicity ([3]; MTT, 48 h)?
Answer: concentration-dependent cytotoxicity

Question: What about the relative cytotoxicity ([3]; concentration of GEM more than 0.037 μg/mL) of the same compound?
Answer: more cytotoxic than GLT

Question: What about the “scratch healing rate (in words, versus PBS)” value [4] of the same compound?
Answer: healing rates decreased

Question: And the “levels of CK (creatine kinase) in serum” value [5]?
Answer: increased

Question: And the “number of white blood cells (WBC) and neutrophilic granulocyte (Gran)” value ([5]; compared with PBS group)?
Answer: decrease

Question: Which “long-term stability (appearance, particle size)” value [6] does the source give for `Cc1c(C)c2c(c(C)c1OC(=O)CCC(=O)Nc1ccn(C3OC(CO)C(O)C3(F)F)c(=O)n1)CCC(C)(CCCC(C)CCCC(C)CCCC(C)C)O2` (stereo not shown) [GT, GEM-TOS] here?
Answer: aggregated to form precipitates in 6 h

Question: Which “secretion of MMP-9 in B16F10 cells” value [7] does the source give for `Cc1c(C)c2c(c(C)c1OC(=O)CCC(=O)O)CC[C@@](C)(CCC[C@H](C)CCC[C@H](C)CCCC(C)C)O2` [TOS, D-α-tocopherol succinate] here?
Answer: inhibited

Question: For `CCCCCCCCCCCCCCCCCCN1C(=CC=CC=CC2=[N+](CCCCCCCCCCCCCCCCCC)c3ccccc3C2(C)C)C(C)(C)c2ccccc21` [free DiD, 1,1′-dioctadecyl-3,3,3′,3′-tetramethylindodicarbocyanine], which “main site of signal” value [8] is on record?
Answer: mainly showed in liver

Question: Which results are given for LMWH-TOS [LT]?
Answer: MMP-9 secreted by 4T1 cells [9]: significantly inhibited; content of LMWH [10]: 47%; cell viability ([3]; up to 250 μg/mL): almost did not affect cell viability; number of adhesive platelets on tumor cells [11]: significantly decreased

Question: For Triton, which “erythrocyte lysis (positive control)” value [12] is on record?
Answer: complete cell lysis

Question: For low-molecular-weight heparin [LMWH], which bleeding time [13] is on record?
Answer: no significant difference

Question: And the “MMP-9 secreted by 4T1 cells” value [9]?
Answer: did not have obvious effect

Question: What about the “scratch healing rate (in words, versus PBS)” value [4] of the same compound?
Answer: healing rates decreased

Question: And the “number of adhesive platelets on tumor cells” value [11]?
Answer: significantly decreased

Question: And the “HE staining of tumor” value [14]?
Answer: retained their complete microstructures
